Values after ≈ are worked out from the molar mass of the structure shown. Active and inactive are the calls of the source. No cut-off for these calls is given here.
Key:
[1] = Inhibition of human recombinant MIF2 tautomerase activity expressed in bacterial expression system assessed as PP conversion incubated for 10 mins by tautomerase assay
[2] = Inhibition of MIF2 (unknown origin); set-up: species or system Homo sapiens
[3] = Solubility of the compound; assay type: physicochemical
[4] = species on record: Homo sapiens; assay: Substrate activity at MIF2 tautomerase (unknown origin) assessed as ratio of Kcat to Km
Outline: (§1)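 Keto-enol tautomerization kinetics with phenylpyruvate, 4-chloro-, 4-hydroxy- and 4-methoxyphenylpyruvate as substrates. Initial conversion velocities taken from the linear first 3 min of UV absorbance increase. Kcat, Km and Kcat/Km derived from these rates.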

[5] = species on record: Homo sapiens; assay: Substrate activity at MIF2 tautomerase (unknown origin) assessed as rate constant Km; outline: as §1
[6] = species on record: Homo sapiens; assay: Substrate activity at MIF2 tautomerase (unknown origin) assessed as rate constant Kcat; outline: as §1
[7] = system: HCC827; assay: Inhibition of colony formation in human HCC827 cells assessed as colony size measured after 5 days by crystal violet staining method; assay type: functional, cell-based; conditions: dose 1-10 µM, time 5.0 day, DDE = dose-dependent effect
Outline: (§2)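 Seeded at 1000 cells/well in RPMI-1640 with 10% FBS and incubated overnight. Exposed to compound or DMSO for 5 days. Fixed in 4% paraformaldehyde for 20 min, then stained with 0.5% crystal violet for 20 min. Colonies imaged, dissolved in acetic acid, and absorbance read at 590 nm. Values relative to DMSO wells. Three experiments, mean ± SD.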

[8] = system: A549; assay: Induction of cell cycle arrest in human A549 cells assessed as accumulation of cells in G0/G1 phase for 2 days by flow cytometry analysis; assay type: functional, cell-based; conditions: dose 5-10 µM, time 2.0 day, DDE = dose-dependent effect
Outline: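 A549 seeded at 1 × 10^5 per well and treated next day with compound or vehicle for 48 h. Cells trypsinized, then stained with 20 μg/mL propidium iodide plus 0.1% Triton X-100 for 15 min at room temperature. 30 000 cells acquired by flow cytometry and G0/G1, S and G2/M fractions gated. n = 3, mean ± SD.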

[9] = system: NCI-H1650; assay: Inhibition of colony formation in human NCI-H1650 cells at 10 uM measured after 5 days by crystal violet staining method; assay type: functional; conditions: NCI-H1650, 120 h, time 5 day; outline: as §2
[10] = system: A549; assay: Inhibition of colony formation in human A549 cells assessed as colony size measured after 5 days by crystal violet staining method; assay type: functional, cell-based; conditions: dose 1-10 µM, time 5.0 day, DDE = dose-dependent effect; outline: as §2
[11] = system: HCC827; assay: Inhibition of colony formation in human HCC827 cells assessed as colony number measured after 5 days by crystal violet staining method; assay type: functional, cell-based; conditions: dose 1-10 µM, time 5.0 day, DDE = dose-dependent effect; outline: as §2
[12] = system: A549; assay: Inhibition of colony formation in human A549 cells assessed as colony number measured after 5 days by crystal violet staining method; assay type: functional, cell-based; conditions: dose 1-10 µM, time 5.0 day, DDE = dose-dependent effect; outline: as §2
[13] = system: NCI-H1650; assay: Antiproliferative against human NCI-H1650 cells assessed as inhibition of cell viability measured after 72 hrs by fluorescence based assay; assay type: functional
Outline: (§3)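 Cells in RPMI-1640 with 10% FBS, 37 °C, 5% CO2, seeded at 1000 cells/well and cultured overnight. Treated with compound (0.25–10 μM) for 72 h. Relative cell number from DNA content by CyQUANT Direct, with 60 min detection reagent and fluorescence read at 485/535 nm. Normalized to DMSO control. Mean ± SD of three experiments.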

[14] = system: NCI-H1299; assay: Inhibition of colony formation in human NCI-H1299 cells at 10 uM measured after 5 days by crystal violet staining method; assay type: functional; conditions: NCI-H1299, 120 h, time 5 day; outline: as §2
[15] = system: A549; assay: Inhibition of colony formation in human A549 cells at 10 uM measured after 5 days by crystal violet staining method; assay type: functional; conditions: A549, 120 h, time 5 day; outline: as §2
[16] = system: A549; assay: Antiproliferative against human A549 cells assessed as inhibition of cell viability at 1 uM measured after 72 hrs by fluorescence based assay; assay type: functional; outline: as §3
[17] = species on record: Homo sapiens; assay: Stabilization of human recombinant MIF2 expressed in bacterial expression system assessed as apparent melting temperature by fluorescence based thermal shift assay; conditions: DDE = dose-dependent effect
Outline: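 Recombinant MIF2 expressed from pET20b(+) in E. coli BL21(DE3) and purified by Q sepharose, phenyl sepharose and size exclusion (trimer), in 20 mM sodium phosphate pH 8.0. Fluorescence-based thermal shift read-out: apparent melting temperature with compound versus DMSO control, with ΔTm as the difference.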

[18] = system: A549; assay: Antiproliferative against human A549 cells assessed as inhibition of cell viability measured after 72 hrs by fluorescence based assay; assay type: functional; outline: as §3
[19] = system: HCC827; assay: Inhibition of colony formation in human HCC827 cells at 10 uM measured after 5 days by crystal violet staining method; assay type: functional; conditions: HCC827, 120 h, time 5 day; outline: as §2
[20] = system: HCC827; assay: Antiproliferative against human HCC827 cells assessed as inhibition of cell viability measured after 72 hrs by fluorescence based assay; assay type: functional; outline: as §3
[21] = system: NCI-H1299; assay: Inhibition of colony formation in human NCI-H1299 cells assessed as colony size measured after 5 days by crystal violet staining method; assay type: functional, cell-based; conditions: dose 1-10 µM, time 5.0 day, DDE = dose-dependent effect; outline: as §2
[22] = system: A549; assay: Inhibition of MIF2 related signalling pathway assessed as inhibition of MIF2 induced ERK phosphorylation in human A549 cells in presence of recombinant MIF2 incubated for 15 min by Western blot analysis; assay type: cell-based; conditions: dose 0.1-10 µM, DDE = dose-dependent effect
Outline: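 A549 (3 × 10^5/well) grown overnight in RPMI with 0.5% FBS. Stimulated 15 min with recombinant MIF2 (100 ng/mL, serum-free), alone or preincubated with compound. Lysed in RIPA with phosphatase/protease inhibitors, and 20 μg protein blotted for pERK, ERK and GAPDH. pERK:ERK densitometry normalized to control; n = 2.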

[23] = system: NCI-H1650; assay: Inhibition of colony formation in human NCI-H1650 cells assessed as colony number measured after 5 days by crystal violet staining method; assay type: functional, cell-based; conditions: dose 1-10 µM, time 5.0 day, DDE = dose-dependent effect; outline: as §2
[24] = system: NCI-H1299; assay: Inhibition of colony formation in human NCI-H1299 cells assessed as colony number measured after 5 days by crystal violet staining method; assay type: functional, cell-based; conditions: dose 1-10 µM, time 5.0 day, DDE = dose-dependent effect; outline: as §2
[25] = system: NCI-H1299; assay: Antiproliferative against human NCI-H1299 cells assessed as inhibition of cell viability measured after 72 hrs by fluorescence based assay; assay type: functional; outline: as §3
[26] = system: NCI-H1650; assay: Inhibition of colony formation in human NCI-H1650 cells assessed as colony size measured after 5 days by crystal violet staining method; assay type: functional, cell-based; conditions: dose 1-10 µM, time 5.0 day, DDE = dose-dependent effect; outline: as §2
[27] = Inhibition of human MIF2 tautomerase activity expressed in Escherichia coli by anion-exchange chromatography

Molecule: CCOCCNC(=O)c1cc(-c2ccc(Cl)cc2)sc1N
- IC50 [1]: > 100 µM

Molecule: COc1cccc(Cc2nc3sc(-c4ccc(Cl)cc4)c(C)c3c(=O)[nH]2)c1
- IC50 [1]: 4.3 µM

Molecule: Cc1c(-c2ccc(Cl)cc2Cl)sc2[nH]c(=O)n(Cc3ccccc3)c(=O)c12
- IC50 [1]: 3.5 µM

Molecule: CCCCn1c(=O)[nH]c2sc(-c3ccccc3)cc2c1=O
- IC50 [1]: 16 µM

Molecule: Cc1c(-c2ccc(Cl)cc2)sc2[nH]c(=O)n(Cc3ccccc3)c(=O)c12
- IC50 [1]: 5.1 µM

Molecule: Cc1c(-c2cccc(C(F)(F)F)c2)sc2[nH]c(=O)n(Cc3cccc4ccccc34)c(=O)c12
- IC50 [1]: 0.81 µM

Molecule: Cc1c(-c2ccc(Cl)c(Cl)c2)sc2[nH]c(=O)n(Cc3ccccc3)c(=O)c12
- IC50 [1]: 1.9 µM

Molecule: Cc1c(-c2ccc(Cl)cc2)sc2[nH]c(=O)n(Cc3ccc(C(F)(F)F)cc3)c(=O)c12
- IC50 [1]: 4.8 µM

Molecule: CCCCNC(=O)c1cc(-c2ccccc2)sc1NC(=O)CCC
- IC50 [1]: 39 µM

Molecule: Ic1cc(-c2ccccc2)ncn1
- IC50 [2]: > 100 µM

Molecule: Cc1c(-c2cccc(C(F)(F)F)c2)sc2[nH]c(=O)n(Cc3ccccc3)c(=O)c12
- IC50 [1]: 1.7 µM

Molecule: Cc1c(-c2ccc3c(c2)OCO3)sc2[nH]c(=O)n(Cc3ccccc3)c(=O)c12
- IC50 [1]: 4.6 µM

Molecule: Cc1c(-c2cccc(C(F)(F)F)c2)sc(N)c1C(=O)N[C@@H](C)c1cccc2ccccc12
- IC50 [1]: 7.9 µM

Molecule: Cc1c(-c2cccc(C(F)(F)F)c2)sc2[nH]c(=O)n([C@@H](C)c3cccc4ccccc34)c(=O)c12
- IC50 [1]: 2.5 µM
- solubility [3]: 15 µg/mL (≈ 31.2 µM)

Molecule: Cc1c(-c2ccc(Cl)cc2)sc2[nH]c(=O)n(-c3ccccc3)c(=O)c12
- IC50 [1]: 19 µM

Molecule: 4-hydroxylphenylpyruvate
- kcat/Km [4]: 0.37 10^4/M/s
- Km [5]: 3.62 mM
- kcat [6]: 13 s⁻¹

Molecule: Cc1c(-c2ccc(Cl)cc2)sc2nc(Cc3ccccc3)[nH]c(=O)c12
- IC50 [1]: 15 µM

Molecule: Cc1c(-c2cccc(C(F)(F)F)c2)sc2[nH]c(=O)n([C@H](C)c3cccc4ccccc34)c(=O)c12
- inhibition [7]: Dde
- Activity [8]: Dde
- IC50 [1]: 1 µM
- inhibition at 10 µM [9]: 90%
- inhibition [10]: Dde
- inhibition [11]: Dde
- inhibition [12]: Dde
- Activity ([13]; DDE = dose-dependent effect): Dde
- IC50 ([13]; NCI-H1650, 72 h): 5.3 µM
- inhibition at 10 µM [14]: 90%
- inhibition at 10 µM [15]: 90%
- Activity [16]: Active
- deltaTm [17]: Dde
- IC50 ([18]; A549, 72 h): 3000 nM
- Activity ([18]; DDE = dose-dependent effect): Dde
- inhibition at 10 µM [19]: 90%
- Activity ([20]; DDE = dose-dependent effect): Dde
- IC50 ([20]; HCC827, 72 h): 5.2 µM
- inhibition [21]: Dde
- inhibition [22]: Dde
- inhibition [23]: Dde
- inhibition [24]: Dde
- Activity ([25]; DDE = dose-dependent effect): Dde
- IC50 ([25]; NCI-H1299, 72 h): 7.6 µM
- inhibition [26]: Dde
- solubility [3]: 16 µg/mL (≈ 33.3 µM)

Molecule: C=CCn1c(=O)[nH]c2sc(-c3ccc(Cl)cc3)cc2c1=O
- IC50 [1]: 15 µM

Molecule: Cc1c(-c2ccc(F)cc2)sc2nc(Cc3ccccc3)[nH]c(=O)c12
- IC50 [1]: 17 µM

Molecule: CCCCNC(=O)c1cc(-c2ccc(Br)cc2)sc1N
- IC50 [1]: 7.2 µM

Molecule: Nc1sc(-c2ccc(Cl)cc2)cc1C(=O)NCCc1ccc(Cl)cc1
- IC50 [1]: 36 µM

Molecule: Cc1c(-c2ccccc2)sc2[nH]c(=O)n(Cc3ccccc3)c(=O)c12
- IC50 [1]: 7.6 µM

Molecule: Nc1sc(-c2ccc(Cl)cc2)cc1C(=O)NCCc1ccccc1
- IC50 [1]: 84 µM

Molecule: CCCCNC(=O)c1cc(-c2ccc(Cl)cc2)sc1N
- IC50 [1]: 15 µM

Molecule: 4-methoxyphenylpyruvate
- kcat/Km [4]: 0.43 10^4/M/s
- Km [5]: 6.7 mM
- kcat [6]: 28 s⁻¹

Molecule: Nc1sc(-c2ccccc2)cc1C(=O)NCC1CCOC1 (centres undefined)
- IC50 [1]: 168 µM

Molecule: Cc1c(-c2cccc(C(F)(F)F)c2)sc(N)c1C(=O)NCc1cccc2ccccc12
- IC50 [1]: 2.6 µM

Molecule: CCCCCCCCNC(=O)c1cc(-c2ccccc2)sc1N
- IC50 [1]: 13 µM

Molecule: Cc1c(-c2ccccc2)sc2[nH]c(=O)n(-c3ccccc3)c(=O)c12
- IC50 [1]: > 100 µM

Molecule: phenylpyruvate
- kcat/Km [4]: 5.5 10^4/M/s
- Km [5]: 2.4 mM
- kcat [6]: 132 s⁻¹

Molecule: 4-chlorophenylpyruvate
- kcat/Km [4]: 3.2 10^4/M/s
- Km [5]: 2.17 mM
- kcat [6]: 68 s⁻¹

Molecule: O=c1[nH]c2scc(-c3ccc(Cl)cc3)c2c(=O)n1Cc1ccccc1
- IC50 [1]: 27 µM

Molecule: CCCCNC(=O)c1cc(-c2ccccc2)sc1NC(C)=O
- IC50 [1]: 41 µM

Molecule: Cc1c(-c2ccc(Cl)cc2)sc2nc(CCl)[nH]c(=O)c12
- IC50 [1]: 17 µM

Molecule: Cc1c(-c2cccc(C(F)(F)F)c2)sc(N)c1C(=O)N[C@H](C)c1cccc2ccccc12
- IC50 [1]: 4.2 µM

Molecule: O=c1[nH]c2scc(-c3ccccc3)c2c(=O)n1Cc1ccccc1
- IC50 [1]: 36 µM

Molecule: CCCCNC(=O)c1c(N)sc(-c2ccc(Cl)cc2)c1CCCC
- IC50 [1]: 15 µM

Molecule: O=C(O)c1cccc(-c2cc(C(=O)O)ncc2C(=O)O)c1
- IC50 [1]: 47 µM
- IC50 [27]: 27 µM

Reference: ChEMBL document CHEMBL5154701, “Thieno[2,3-d]pyrimidine-2,4(1H,3H)-dione Derivative Inhibits d-Dopachrome Tautomerase Activity and Suppresses the Proliferation of Non-Small Cell Lung Cancer Cells” (J Med Chem, 2022)
